# The list is not random: actives were taken first. Their share in the collection is about 3.1%.
# aDG glyco act: alpha-DG glycosylation activation. Pro5-aDG cells, alpha-DG glycosylation AlphaScreen (IIH6); 0% Pro5, 100% B10-LARGE cell signal. activation, % at 10 µM. actives 0.22% (n = 360,000);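 active means activation of at least 8% versus controls, or a plate z-score of at least 8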;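 further: Pro5 are CHO cells carrying HIG-tagged alpha-DG that lacks glycosylation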
# Lipid droplet: modulators of hepatic lipid droplet formation; AML12 mouse hepatocytes, oleate lipid droplets, BODIPY imaging; inhibition, % at 6.5 µM; actives 0.4% (n = 240,000); AID 1656;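 active means lipid droplet intensity inhibited by at least 50%, with more than 500 cells counted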
#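 Test system: AML12 mouse liver cells; schedule: overnight exposure; technique: high-content imaging of BODIPY-stained droplets and DAPI nuclei; read-out: % inhibition of corrected integrated BODIPY droplet signal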
# V-ATPase pH: yeast V-ATPase proton transport regulation by pHLuorin; S. cerevisiae, pHLuorin cytosolic pH fluorescence; response, % at 10 µM; actives 0.37% (n = 350,000); in the data active means response mostly above about 7.3%, no sharp cut-off; inactive means mostly below about 5.4%; further: actives read high
# ADAM17 inh: inhibits human ADAM17 | P78536 | recombinant ADAM17, EDANS/DABCYL FRET peptide cleavage | inhibition, % at 6.95 µM | actives 0.83% (n = 370,000);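 active means inhibition above the mean of compounds lying between control limits plus 3 SD, set per campaign, cut at about 8.5% in these data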;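 further: 0% = DMSO-only wells as the low control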
# Target sequence (P78536 215-824 limits assumed): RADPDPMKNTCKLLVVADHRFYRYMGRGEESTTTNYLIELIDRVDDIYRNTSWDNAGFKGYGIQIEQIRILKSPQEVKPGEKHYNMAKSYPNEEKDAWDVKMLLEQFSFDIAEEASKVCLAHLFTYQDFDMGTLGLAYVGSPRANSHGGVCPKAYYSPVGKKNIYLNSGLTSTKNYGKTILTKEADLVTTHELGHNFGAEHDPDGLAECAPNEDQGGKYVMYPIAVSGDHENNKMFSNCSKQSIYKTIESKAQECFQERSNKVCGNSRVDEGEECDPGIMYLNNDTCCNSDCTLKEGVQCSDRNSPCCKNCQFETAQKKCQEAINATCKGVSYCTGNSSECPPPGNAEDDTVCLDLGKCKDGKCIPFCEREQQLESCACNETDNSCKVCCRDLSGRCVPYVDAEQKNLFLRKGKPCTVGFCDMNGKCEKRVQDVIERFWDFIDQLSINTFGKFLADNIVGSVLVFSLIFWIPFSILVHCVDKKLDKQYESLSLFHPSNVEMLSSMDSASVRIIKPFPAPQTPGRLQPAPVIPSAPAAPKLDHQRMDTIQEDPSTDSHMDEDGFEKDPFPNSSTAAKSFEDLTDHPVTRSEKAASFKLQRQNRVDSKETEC
# MPTP block: inhibitors of mitochondrial permeability transition pore; inhibition, % at 10 µM; isolated mouse mitochondria, Ca2+ swelling absorbance, 30 min; AID 602449; actives 1.4% (n = 360,000);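 active means inhibition of 50% or more, scaled per plate between neutral and stimulator controls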;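 further: 0% = DMSO wells given calcium and 100% = 1 mM EGTA wells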
# ADAM10 inh: inhibits human ADAM10; O14672; recombinant ADAM10, EDANS/DABCYL FRET peptide cleavage, 3 h; inhibition, % at 7 µM; actives 0.62% (n = 370,000);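 active means inhibition above a per-campaign cutoff equal to the mean of compounds falling between control-based bounds plus 3 SD, cut at about 20% in these data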;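 further: 0% = DMSO wells while the 100% control is not disclosed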
# MPTP counter: mitochondrial membrane potential, counter-screen. shares compounds with MPTP block. isolated mitochondria, Rhodamine 123 fluorescence. inhibition, % at 10 µM. actives 78% (n = 5,000). AID 624504; in the data active means inhibition above about 22%;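 further: 0% = DMSO vehicle and 100% = positive control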
# MPTP abs DR: MPTP inhibition, dose response swelling confirmation | actives 58% (n = 780) | isolated mitochondria swelling, absorbance | IC50, µM | shares compounds with MPTP block; in the data active means IC50 below about 20 µM
# MPTP cs DR: counter-screen for mitochondrial permeability transition pore inhibitors, dose response. shares compounds with MPTP block. isolated mitochondria counterscreen, fluorescence read-out. IC50, µM. actives 49% (n = 780). AID 651564; in the data active means IC50 below about 80 µM
# * = called active by the depositor; i = inactive; / = not tested or not shown.
SMILES,aDG glyco act,Lipid droplet,V-ATPase pH,ADAM17 inh,MPTP block,ADAM10 inh,MPTP counter,others
Clc1ccc(CN2CCN(N=Cc3c4ccccc4cc4ccccc34)CC2)cc1,/,/,/,3,/,-13,/,
CCOC(=O)c1c(C)oc(NC(=O)COc2ccc(Cl)cc2C)c1C#N,0,/,1,-1,70*,-3,51*,
Cc1ccc2c(c1)nnn2C1CCN(S(=O)(=O)c2ccc(C(=O)N3CC(C)CC(C)C3)cc2)CC1 (stereo unspecified),1,4,2,2,56*,1,40*,
COc1cc(/C=N/Nc2nc(Nc3ccccc3)nc(-n3nc(C)cc3C)n2)cc(OC)c1OC,0,-5,0,-2,0,-2,/,
CCOC(=O)Cc1csc(SCC(=O)c2c(N)n(CC(C)C)c(=O)n(C)c2=O)n1,3,/,-11,1,78*,7,24*,
CCN(CC)c1ccc(/C=C(/C#N)c2nc3ccc(C)cc3[nH]2)c(OC(C)C)c1,1,/,2,4,83*,12,52*,
CN(C)S(=O)(=O)c1cccc(NC(=S)N/N=C/c2cccc(O)c2)c1,0,-9,11,8,2,12,/,
CC(C)CNC(=O)OCc1cn(Cc2cccc(C(F)(F)F)c2)nn1,/,/,/,-4,/,-4,/,
C[C@H](CO)N1C[C@H](C)[C@@H](CN(C)S(=O)(=O)c2cccs2)Oc2ccc(NC(=O)NC3CCCCC3)cc2C1=O,0,/,7,-2,-1,0,/,
N#Cc1c(NC(=O)Cn2c(=O)oc3ccccc32)oc(-c2ccccc2)c1-c1ccccc1,1,-1,-3,-2,95*,1,44*,
COc1ccc(-c2nc(CN3CCC(C(=O)NC4CCCC4)CC3)c(C)o2)cc1OC,0,2,1,0,0,6,/,
O=C(NNC(=S)Nc1cccc(C(F)(F)F)c1)c1cccc(Cl)c1,0,2,1,8,94*,6,86*,
Cc1ccc(C23CC4CC(CC(NC(=O)N5CCN(C)CC5)(C4)C2)C3)cc1,2,-8,-1,-3,71*,2,-12,MPTP abs DR=16*;MPTP cs DR=>80
Cc1ccc(S(=O)(=O)N2CCC(C(=O)NCc3cccs3)CC2)cc1,/,/,/,1,/,-2,/,
CC1=Nc2cc(C(=O)NCCCN3CCOCC3)ccc2Sc2c(C)ccc(C)c21,0,-2,2,0,0,-4,/,
COCCCNC(=O)C[C@H]1C[C@@]2(C(=O)OC)C(=C[C@H](C(C)C)O[C@@H]2C2CC2)N(Cc2ccc3c(c2)OCO3)C1=O,/,/,/,1,/,3,/,
CC/C(=C(\c1ccc(O)cc1)c1ccc(OCCN(C)C)cc1)c1ccccc1,3,-23,3,1,103*,5,-11,
CC1CCN(c2ccc(S(=O)(=O)N3CCC(C)CC3)cc2N)CC1,1,-2,1,2,69*,10,77*,
CC(=O)N1c2ccccc2S(=O)(=O)c2ccccc21,0,/,3,2,-2,7,/,
COc1ccc2c(c1)CN1C(=O)N(CCc3ccccc3)S(=O)(=O)CC21 (stereo unspecified),/,/,/,3,/,-1,/,
N#Cc1ccsc1NC(=O)c1ccc(Cl)c([N+](=O)[O-])c1,0,-28,1,-2,82*,5,71*,
C=CCNc1ncnc2c1[nH]c1ccc(Cl)cc12,4,-2,3,-40,89*,-124,94*,
CSc1ccccc1OC1CCN(Cc2ccccc2)CC1,1,-18,-3,-3,54*,3,0,MPTP abs DR=i;MPTP cs DR=63*
O=C(NNC(=O)c1ccc([N+](=O)[O-])o1)c1ccccc1,1,/,0,0,-1,8,/,
O=C(N/N=C/c1cc(Cl)ccc1O)c1ccc(Br)cc1,1,12,9,-6,92*,-27,64*,
COC(=O)[C@]12C[C@H](CC(=O)N3CCN(C(=O)c4ccco4)CC3)C(=O)N(Cc3ccc(Cl)cc3Cl)C1=C[C@H](C(C)C)O[C@@H]2C1CC1,/,/,/,2,/,12,/,
COc1ccc(C2CC(c3ccccc3)=NN2c2ccc(N)cc2)cc1 (stereo unspecified),0,-5,-1,-30,73*,-35,71*,
